In brackets after ≈: the same amount, converted by molar mass.
System: not listed separately
Experiment: Oral bioavailability in CD-1 mouse at 30 mg/kg as a solution in 40% PEG400/10%ethanol/50% water
Type: ADME, organism-based
Conditions: in vivo
`CCCS(=O)(=O)Nc1ccc(F)c(C(=O)Nc2cnc3[nH]ncc3c2)c1F` gave a bioavailability of 100%.
`CCCS(=O)(=O)Nc1ccc(F)c(C(=O)Nc2cnc3[nH]cc(Br)c3c2)c1F` showed a bioavailability of 71%.
Molecule `CCCS(=O)(=O)Nc1ccc(Cl)c(C(=O)Nc2cnc3[nH]ncc3c2)c1F` has a bioavailability of 67%.

System: not listed separately
Experiment: Aqueous solubility of the compound in phosphate buffer at pH 6.5 after 24 hrs by HPLC analysis
Type: physicochemical
Conditions: not given
For `CCCS(=O)(=O)Nc1ccc(F)c(C(=O)Nc2cnc3[nH]ncc3c2)c1F`, the solubility at 24 h was 80 µg/mL (≈ 202 µM).
Molecule `CCCS(=O)(=O)Nc1ccc(F)c(C(=O)Nc2cnc3[nH]nc(Br)c3c2)c1F` has a solubility at 24 h of 1 µg/mL (≈ 2.11 µM).
For `CCCS(=O)(=O)Nc1ccc(F)c(C(=O)Nc2cnc3[nH]cc(Br)c3c2)c1F`, the solubility at 24 h was under 1 µg/mL.
For `CCCS(=O)(=O)Nc1ccc(Cl)c(C(=O)Nc2cnc3[nH]ncc3c2)c1F`, the solubility at 24 h was 15 µg/mL (≈ 36.4 µM).

System: not listed separately
Experiment: AUC in CD-1 mouse at 30 mg/kg, po
Type: ADME, organism-based
Parameters: dose 30 mg/kg, route oral
Conditions: plasma
Method in brief: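 Single oral dose given to mice as a solution in 40% PEG400/10% ethanol/50% water, at 30 mg/kg or 100 mg/kg. Exposure is reported as AUC in μg h/mL.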
`CCCS(=O)(=O)Nc1ccc(F)c(C(=O)Nc2cnc3[nH]ncc3c2)c1F` gave an AUC of 40000 ng·h/mL.
`CCCS(=O)(=O)Nc1ccc(F)c(C(=O)Nc2cnc3[nH]nc(Br)c3c2)c1F` gave an AUC of 52500 ng·h/mL.
Work on `CCCS(=O)(=O)Nc1ccc(F)c(C(=O)Nc2cnc3[nH]cc(Br)c3c2)c1F` yielded an AUC of 49000 ng·h/mL.
`CCCS(=O)(=O)Nc1ccc(Cl)c(C(=O)Nc2cnc3[nH]ncc3c2)c1F` showed an AUC of 147000 ng·h/mL.

System: not listed separately
Experiment: Volume of distribution in CD-1 mouse
Type: ADME, organism-based
Conditions: in vivo
Method in brief: (§1)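 Some compounds were also given intravenously to mice. Clearance is reported in mL/min/kg and volume of distribution in L/kg.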
With `CCCS(=O)(=O)Nc1ccc(F)c(C(=O)Nc2cnc3[nH]ncc3c2)c1F` the Vd was 0.68 L/kg.
Work on `CCCS(=O)(=O)Nc1ccc(F)c(C(=O)Nc2cnc3[nH]cc(Br)c3c2)c1F` yielded a Vd of 0.24 L/kg.
Molecule `CCCS(=O)(=O)Nc1ccc(Cl)c(C(=O)Nc2cnc3[nH]ncc3c2)c1F` has a Vd of 0.17 L/kg.

Molecular target: T1, Serine/threonine-protein kinase B-raf (Homo sapiens, UniProt P15056, V600E)
T1 sequence (P15056 2-766 V600E limits assumed): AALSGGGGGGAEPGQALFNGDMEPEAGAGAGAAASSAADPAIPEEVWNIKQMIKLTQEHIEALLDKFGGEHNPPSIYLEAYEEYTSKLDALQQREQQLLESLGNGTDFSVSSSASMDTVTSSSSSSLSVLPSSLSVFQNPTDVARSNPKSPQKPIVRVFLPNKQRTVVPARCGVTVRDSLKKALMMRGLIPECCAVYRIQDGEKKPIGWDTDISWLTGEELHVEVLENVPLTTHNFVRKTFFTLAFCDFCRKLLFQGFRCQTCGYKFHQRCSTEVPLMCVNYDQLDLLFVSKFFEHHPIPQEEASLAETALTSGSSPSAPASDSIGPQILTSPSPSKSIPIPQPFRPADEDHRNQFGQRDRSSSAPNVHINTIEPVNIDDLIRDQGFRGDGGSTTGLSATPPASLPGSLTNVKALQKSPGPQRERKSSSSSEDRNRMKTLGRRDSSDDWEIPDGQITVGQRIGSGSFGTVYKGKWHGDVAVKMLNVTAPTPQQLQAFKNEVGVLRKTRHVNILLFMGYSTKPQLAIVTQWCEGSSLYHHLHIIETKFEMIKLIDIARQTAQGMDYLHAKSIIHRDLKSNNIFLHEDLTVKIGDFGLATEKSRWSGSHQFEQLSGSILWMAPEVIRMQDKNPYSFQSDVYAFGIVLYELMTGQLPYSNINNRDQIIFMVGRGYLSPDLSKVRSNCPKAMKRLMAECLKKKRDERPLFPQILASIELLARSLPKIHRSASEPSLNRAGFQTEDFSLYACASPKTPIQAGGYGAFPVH
Experiment: Inhibition of B-Raf V600E mutant-mediated Erk phosphorylation in human A375 cells after 1 hr by fluorescence analysis
Type: cell-based, A-375
Conditions: not given
Method in brief: (§2)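 Cells were not stimulated, and inhibition was read against their basal ERK phosphorylation. This was the mechanistic cellular assay, run in both Malme-3M and A375 lines.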
For `CCCS(=O)(=O)Nc1ccc(F)c(C(=O)Nc2cnc3[nH]ncc3c2)c1F`, the IC50 was 430 nM.
For `CCCS(=O)(=O)Nc1ccc(F)c(C(=O)Nc2cnc3[nH]nc(Br)c3c2)c1F`, the IC50 was 260 nM.
`CCCS(=O)(=O)Nc1ccc(F)c(C(=O)Nc2cnc3[nH]cc(Br)c3c2)c1F` showed an IC50 of 190 nM.
`CCCS(=O)(=O)Nc1ccc(Cl)c(C(=O)Nc2cnc3[nH]ncc3c2)c1F` gave an IC50 of 560 nM.

System: not listed separately
Experiment: Clearance in CD-1 mouse
Type: ADME, organism-based
Conditions: in vivo
Method in brief: as §1
`CCCS(=O)(=O)Nc1ccc(F)c(C(=O)Nc2cnc3[nH]ncc3c2)c1F` showed a clearance of 15 mL/min/kg.
For `CCCS(=O)(=O)Nc1ccc(F)c(C(=O)Nc2cnc3[nH]cc(Br)c3c2)c1F`, the clearance was 7.2 mL/min/kg.
In the case of `CCCS(=O)(=O)Nc1ccc(Cl)c(C(=O)Nc2cnc3[nH]ncc3c2)c1F`, the clearance is reported as 2.3 mL/min/kg.

System: not listed separately
Experiment: Plasma protein binding in CD-1 mouse
Type: ADME, cell-free
Conditions: read-out: PPB (converted)
Molecule `CCCS(=O)(=O)Nc1ccc(F)c(C(=O)Nc2cnc3[nH]ncc3c2)c1F` has a fraction unbound of 0.129.
`CCCS(=O)(=O)Nc1ccc(F)c(C(=O)Nc2cnc3[nH]nc(Br)c3c2)c1F` showed a fraction unbound of 0.016.
With `CCCS(=O)(=O)Nc1ccc(F)c(C(=O)Nc2cnc3[nH]cc(Br)c3c2)c1F` the fraction unbound was 0.006.
`CCCS(=O)(=O)Nc1ccc(Cl)c(C(=O)Nc2cnc3[nH]ncc3c2)c1F` gave a fraction unbound of 0.029.

Molecular target: T1, Serine/threonine-protein kinase B-raf
Experiment: Inhibition of full length human B-Raf V600E mutant expressed in baculovirus infected insect cells assessed as [gamma-33P]incorporation into MEK after 60 mins by scintillation counting
Conditions: not given
With `CCCS(=O)(=O)Nc1ccc(F)c(C(=O)Nc2cnc3[nH]ncc3c2)c1F` the IC50 was 17 nM.
With `CCCS(=O)(=O)Nc1ccc(F)c(C(=O)Nc2cnc3[nH]nc(Br)c3c2)c1F` the IC50 was 4 nM.
For `CCCS(=O)(=O)Nc1ccc(F)c(C(=O)Nc2cnc3[nH]cc(Br)c3c2)c1F`, the IC50 was 3.4 nM.
With `CCCS(=O)(=O)Nc1ccc(Cl)c(C(=O)Nc2cnc3[nH]ncc3c2)c1F` the IC50 was 6.3 nM.

System: not listed separately
Experiment: Aqueous solubility of the compound in phosphate buffer at pH 7.4 after 24 hrs by HPLC analysis
Type: physicochemical
Conditions: not given
For `CCCS(=O)(=O)Nc1ccc(F)c(C(=O)Nc2cnc3[nH]ncc3c2)c1F`, the solubility at 24 h was 150 µg/mL (≈ 379 µM).
For `CCCS(=O)(=O)Nc1ccc(F)c(C(=O)Nc2cnc3[nH]nc(Br)c3c2)c1F`, the solubility at 24 h was 3 µg/mL (≈ 6.33 µM).
With `CCCS(=O)(=O)Nc1ccc(F)c(C(=O)Nc2cnc3[nH]cc(Br)c3c2)c1F` the solubility at 24 h was under 1 µg/mL.
Molecule `CCCS(=O)(=O)Nc1ccc(Cl)c(C(=O)Nc2cnc3[nH]ncc3c2)c1F` has a solubility at 24 h of 48 µg/mL (≈ 117 µM).

Molecular target: T1, Serine/threonine-protein kinase B-raf
Experiment: Inhibition of B-Raf V600E mutant-mediated Erk phosphorylation in human MALME-3M cells after 1 hr by fluorescence analysis
Type: cell-based
Conditions: not given
Method in brief: as §2
`CCCS(=O)(=O)Nc1ccc(F)c(C(=O)Nc2cnc3[nH]ncc3c2)c1F` showed an IC50 of 62 nM.
Work on `CCCS(=O)(=O)Nc1ccc(F)c(C(=O)Nc2cnc3[nH]nc(Br)c3c2)c1F` yielded an IC50 of 44 nM.
`CCCS(=O)(=O)Nc1ccc(F)c(C(=O)Nc2cnc3[nH]cc(Br)c3c2)c1F` gave an IC50 of 39 nM.
`CCCS(=O)(=O)Nc1ccc(Cl)c(C(=O)Nc2cnc3[nH]ncc3c2)c1F` gave an IC50 of 56 nM.
